Results on 18 compounds are retold here after ChEMBL document CHEMBL1156144, “Biaryl ethers as novel non-nucleoside reverse transcriptase inhibitors with improved potency against key mutant viruses” (J Med Chem, 2009).

pKi: −log10 of the molar value.

Data set [1] concerns Human immunodeficiency virus. In words: Antiviral activity against wild type HIV H9-3B infected in human MT2 cells assessed as inhibition of viral replication measuring p24 level after 3 days in presence of 50% normal human serum. The class given is functional. Conditions: Human immunodeficiency virus 1, H9-3B, 72 h, read-out: CIC95. Put shortly:
(§1)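 Multiple-cycle spread assay in MT2 cells with wild-type H9IIIB virus. Cells were infected overnight at moi ≈ 0.01 without compound, washed, then cultured 3 days across varying compound concentrations in RPMI 1640 with 10% FBS or 50% NHS. p24 was measured in supernatants. CIC95 is the lowest concentration inhibiting replication ≥95%, as the geometric mean of ≥2 determinations.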

Data set [2] has as its system Human immunodeficiency virus. The experiment in a line: Antiviral activity against wild type HIV H9-3B infected in human MT2 cells assessed as inhibition of viral replication measuring p24 level after 3 days in presence of 10% fetal bovine serum. Conditions: Human immunodeficiency virus 1, MT2, Serum; read-out: CIC95. The class given is functional. Put shortly: as §1

Data set [3] deals with Human immunodeficiency virus. The experiment in a line: Antiviral activity against HIV with reverse transcriptase K103N mutant infected in human MT2 cells assessed as inhibition of viral replication measuring p24 level after 3 days in presence of 10% fetal bovine serum. Conditions: Human immunodeficiency virus 1, MT2, Serum, 72 h; read-out: CIC95. The class given is functional. Put shortly: (§2)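 Multiple-cycle replication (Spread) assay in MT2 cells with H9IIIB-background mutant virus. Cells were infected overnight at moi ≈ 0.01 without compound, washed, then cultured 3 days across a range of compound concentrations in medium with 10% FBS. p24 was measured in supernatants. CIC95 is the lowest concentration inhibiting replication by ≥95%, reported as the geometric mean of ≥2 determinations.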

The target of data set [4] is Human immunodeficiency virus type 1 reverse transcriptase (Human immunodeficiency virus 1, UniProt Q72547, K103N). In words: Inhibition of RNA-dependent DNA polymerase activity of recombinant HIV reverse transcriptase K103N mutant assessed as BrdU incorporation by standard ECL assay. Background: Incorporation of labelled thymidine or its analogues reports DNA synthesis.

The nature of data set [5]: Inhibition of RNA-dependent DNA polymerase activity of wild type HIV reverse transcriptase assessed as BrdU incorporation by standard ECL assay. Further details: species or system Human immunodeficiency virus. In outline:
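Purified recombinant wild-type RT polymerase activity was measured using a 500-nt heteropolymeric RNA template and a biotinylated DNA primer. BrdU incorporation was detected with a ruthenylated anti-BrdU antibody by electrochemiluminescence. Ki is the geometric mean of at least two determinations, each within 25% of the mean.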

In data set [6] the test system is Human immunodeficiency virus. The experiment in a line: Antiviral activity against HIV with reverse transcriptase Y181C mutant infected in human MT2 cells assessed as inhibition of viral replication measuring p24 level after 3 days in presence of 10% fetal bovine serum. Particulars: Human immunodeficiency virus 1, MT2, Serum, 72 h; read-out: CIC95. Type of data set: functional. In outline: as §2

Data set [7] concerns Human immunodeficiency virus. The experiment in a line: Antiviral activity against HIV with reverse transcriptase K103N/Y181C double mutant infected in human MT2 cells assessed as inhibition of viral replication measuring p24 level after 3 days in presence of 10% fetal bovine serum. Particulars: Human immunodeficiency virus 1, MT2, Serum, 72 h; read-out: CIC95. Type of data set: functional. Put shortly:
as §2

Data set [8] can be described thus: Clearance in Sprague-Dawley rat at 2 mg/kg, iv. Type of data set: ADME, organism-based. Further details: dose 2 mg/kg, route intravenous. Particulars: in vivo.
The nature of data set [9]: Half life in Sprague-Dawley rat at 2 mg/kg, iv. Type of data set: ADME, organism-based. Further details: dose 2 mg/kg, route intravenous. Particulars: in vivo.
Data set [10] can be described thus: Volume of distribution in Sprague-Dawley rat at 2 mg/kg, iv. The class given is ADME, organism-based. Further details: dose 2 mg/kg, route intravenous. Particulars: in vivo.
In another data set the test system is Rattus norvegicus. The experiment in a line: AUC in Sprague-Dawley rat at 2 mg/kg, iv. Type of data set: ADME, organism-based, Plasma. Further details: dose 2 mg/kg, route intravenous. Particulars: in vivo.

The pKi is the Ki on a negative log10 scale, so that one unit is a factor of ten. In the case of `N#Cc1cc(Cl)cc(Oc2cc(OCc3n[nH]c4ncccc34)cc(F)c2Cl)c1`, the IC95 was 59 nM in data set [1]; 16 nM in [2]; 11 nM in data set [3]; 31 nM in data set [6]; 93 nM in data set [7]. The negative-log Ki (pKi) in [4] is 9.05; in data set [5], 9.30.

On to `N#Cc1cc(Cl)cc(Oc2ccc(Cl)c(OCc3n[nH]c4ncccc34)c2)c1`, for which the IC95 in [1], in data set [2] and in data set [3] was greater than 8300 nM each time. In addition, the pKi in [4] is 6.85; in [5], 7.77.

Broadly, the clearance is the rate of elimination divided by the concentration. A lower clearance goes with inefficient removal. Broadly, the half-life is the time in which the quantity being followed falls by half. A low value points to fast loss. In general, Vd refers to the apparent volume that relates the amount in the body to the concentration in plasma or blood. The low end stands for confinement near the circulation, the high end for extensive tissue distribution. In the case of `N#Cc1cc(Cl)cc(Oc2cc(OCc3noc4nc(N)ccc34)cc(F)c2Cl)c1`, the IC95 was 103 nM in data set [1]; 11 nM in [2]; 103 nM in data set [3]; 31 nM in data set [6]; 833 nM in data set [7]. The compound also gave a clearance in data set [8] of 44.9 mL/min/kg. The same compound gave a half-life in data set [9] of 1.9 h. The compound further had a Vd in data set [10] of 5.1 L/kg. In the data set with Rattus norvegicus, this compound came in with an AUC of 0.4 µM. The values for the pKi in data set [4] and in data set [5] were 9.10 and 9.70, respectively.

As for `N#Cc1cc(Cl)cc(Oc2cc(OCc3noc4nc(N)ccc34)ccc2Cl)c1`, the IC95 in data set [1] was 34 nM; in data set [2], 11 nM; in [3], 34 nM; in [6] it was 93 nM; in [7] it was 278 nM. In data set [8], the clearance came out at 93.4 mL/min/kg. The same compound had a half-life in [9] of 5.8 h. Also, the Vd in data set [10] came out at 44.7 L/kg. Besides, the AUC with Rattus norvegicus is 0.8 µM. For the same compound, the pKi was 9.40 in [4] and 9.52 in data set [5].

As to `Cc1cc(OCc2n[nH]c3ncccc23)cc(Oc2cc(Cl)cc(C#N)c2)c1Cl`, the IC95 in [1] came to 103 nM; in [2], 11 nM; in [3], 103 nM; in [6], 31 nM; in [7], 278 nM. The values for the pKi in data set [4] and in data set [5] were 8.72 and 9.40, respectively.

As to `N#Cc1cc(Cl)cc(Oc2cc(OCc3noc4nc(C5=NCCN5)ccc34)ccc2Cl)c1`, the IC95 in [1], in [2] and in data set [3] was 309 nM in each case. Also, the pKi in data set [4] was 8.20; in data set [5], 8.64.

Turning to `N#Cc1cc(Cl)cc(Oc2cc(F)cc(OCc3n[nH]c4nc(N)ccc34)c2)c1`, the values for the IC95 in data set [1], in data set [2] and in data set [3] were 103 nM, less than 3.8 nM and 309 nM, respectively. In addition, the pKi in data set [4] is 8.48; in data set [5], 8.70.

On to `N#Cc1cc(Cl)cc(Oc2cc(OCc3n[nH]c4ncccc34)cc(Cl)c2Cl)c1`, for which the IC95 in [1] was found to be 103 nM; in data set [2], 18 nM; in [3], 34 nM; in [6], 31 nM; in data set [7], 277 nM. The same compound displayed a clearance in data set [8] of 5.5 mL/min/kg. This compound showed a half-life in data set [9] of 9.4 h. The compound further gave a volume of distribution (Vd) in data set [10] of 1.8 L/kg. This compound also yielded an AUC in the data set on Rattus norvegicus of 3.5 µM. Also, the values for the pKi in [4] and in [5] were 8.34 and 8.57, respectively.

As for `N#Cc1cc(Cl)cc(Oc2cc(OCc3noc4nc(N5CCNCC5)ccc34)ccc2Cl)c1`, the IC95 in [1] was 309 nM; in data set [2] it was 33 nM; in data set [3], 103 nM; in data set [6], 833 nM; in data set [7] it was 833 nM. Further, the results for the pKi in data set [4] and in data set [5] were 8.52 and 8.77, respectively.

Regarding `N#Cc1cc(Cl)cc(Oc2cc(F)c(Cl)c(OCc3n[nH]c4nc(N)ccc34)c2)c1`, the IC95 in [1] is greater than 8330 nM; in data set [2], 2780 nM; in [3], greater than 8330 nM. Besides, the pKi is less than 6.04 in data set [4] and 6.92 in data set [5].

Consider `N#Cc1cc(Cl)cc(Oc2ccc(F)c(OCc3n[nH]c4ncccc34)c2)c1`, for which the figures for the IC95 in data set [1], in [2] and in data set [3] were greater than 8300 nM, 3770 nM and greater than 8300 nM, respectively. Besides, the figures for the pKi in data set [4] and in data set [5] were 6.46 and 7.33, respectively.

For `N#Cc1cc(Cl)cc(Oc2cc(OCc3noc4nc(N5CCCCC5)ccc34)ccc2Cl)c1`, the IC95 in data set [2], in data set [3] and in [6] was greater than 8330 nM throughout. For the same compound, the pKi in data set [4] was 8.14; in data set [5], 8.66.

With `CNc1ccc2c(COc3ccc(Cl)c(Oc4cc(Cl)cc(C#N)c4)c3)noc2n1`, the IC95 in data set [1] came out at 103 nM; in [2] it was 103 nM; in [3], 309 nM. The compound further registered a clearance in data set [8] of 24.6 mL/min/kg. The compound further showed a half-life in [9] of 2 h. Further, the Vd in [10] turned out to be 2 L/kg. For the same compound, the AUC in the data set with Rattus norvegicus turned out to be 0.8 µM. The pKi is 9.05 in [4] and 9.52 in data set [5].

Regarding `CN(C)c1ccc2c(COc3ccc(Cl)c(Oc4cc(Cl)cc(C#N)c4)c3)noc2n1`, the values for the IC95 in [1], in [2] and in [3] were 309 nM, 103 nM and 309 nM, respectively. The pKi is 9.05 in data set [4] and 9.52 in data set [5].

Regarding `N#Cc1cc(Cl)cc(Oc2cc(OCc3noc4ncccc34)ccc2Cl)c1`, the IC95 in data set [1] came to 103 nM; in data set [2] it was 19 nM; in [3], 103 nM; in data set [6], 93 nM; in data set [7], 278 nM. Moreover, the pKi in data set [4] is 8.68; in data set [5] it was 8.80.

On to `N#Cc1cc(Cl)cc(Oc2cc(OCc3noc4nc(-n5ccnc5)ccc34)ccc2Cl)c1`, for which the IC95 in data set [1] came out at 309 nM; in data set [2], 33 nM; in [3] it was 103 nM; in [6], 278 nM; in data set [7] it was 833 nM. Moreover, the clearance in [8] is 26.9 mL/min/kg. In [9], the half-life is 1.7 h. Also, the Vd in [10] came out at 2.2 L/kg. Moreover, the AUC in the data set with Rattus norvegicus came to 0.7 µM. Moreover, the pKi in data set [4] is 9.10; in [5], 9.70.

As for `N#Cc1cc(Cl)cc(Oc2cc(F)c(Cl)c(OCc3n[nH]c4ncccc34)c2)c1`, the IC95 in data set [1] was determined as 103 nM; in [2] it was 11 nM; in [3] it was 11 nM; in data set [6] it was 31 nM; in [7] it was 93 nM. Also, the pKi in data set [4] is 9.10; in data set [5] it was 8.28.

With `N#Cc1cc(Cl)cc(Oc2cc(OCc3noc4nc(N5CCOCC5)ccc34)ccc2Cl)c1`, the figures for the IC95 in data set [1], in data set [2] and in [3] were 956 nM, 103 nM and 926 nM, respectively. In addition, the results for the pKi in [4] and in [5] were 8.07 and 8.74, respectively.
